Experiments:
[1] = Serum IDeg pharmacokinetics; type: in vivo, Japanese patients with type 1 diabetes
How it was run: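 Serum drug levels were measured by specific sandwich ELISA. Troughs were drawn before each of 6 once-daily doses given at 20.00 h. After the last dose, samples were taken every 1–2 h to 24 h, then at 30, 36, 48, 72, 96 and 120 h. Post-hoc steady-state time was the time from first dose until troughs exceeded 90% of final plateau.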

[2] = Safety: adverse events, hypoglycemic episodes, injection-site reactions; type: in vivo, Japanese patients with type 1 diabetes
How it was run: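 Randomized, double-blind, two-period crossover trial with once-daily […] dosing at 20.00 h for 6 days; periods separated by 7–21-day washout; insulin aspart boluses allowed. Safety end-points: AEs, injection-site reactions, ECG, vital signs, labs. Confirmed hypoglycemia: severe (ADA definition), plasma glucose <3.1 mmol/L, or full blood glucose <2.8 mmol/L.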

[3] = cited from earlier work

For insulin degludec [IDeg], the “Time to steady state (trough concentrations exceeding 90% of final plateau)” value ([1]; once-daily dosing, all Japanese patients, confirmed by post-hoc analyses) was 2 to 3 days, the “Time for which serum IDeg was detectable after the last dose” value ([1]; steady state, 120 h = end of observation period, Japanese patients) was “at least 120 h” and the Tolerability ([2]; 6 days of once-daily 0.4 U/kg, 22 Japanese type 1 diabetes patients) was “well tolerated”. For the same substance, the Injection-site reactions ([2]; after treatment with IDeg) was “no injection‐site reactions were recorded”, the “Serious AEs” value ([2]; after treatment with IDeg) was “No serious AEs occurred” and the “Treatment-emergent AEs (other than hypoglycemia), number” value ([2]; after treatment with IDeg, all AEs mild) was “three”. The “Patients with confirmed treatment-emergent hypoglycemic episodes, number” value ([2]; fixed dose 0.4 U/kg) was 13 patients, the “Confirmed treatment-emergent hypoglycemic episodes, number” value ([2]; fixed dose 0.4 U/kg, confirmed = severe, or plasma glucose <3.1 mmol/L) was 93 and the “AUCτ,SS, 24-h exposure” value ([3]; Caucasian patients, 0.4 U/kg) was 82,612 pmol h/L. For the same substance, the “Time to steady state” value ([3]; previously shown) was 2 to 3 days.

— article PMC4773674 (Journal of Diabetes Investigation, 2015)
